From ChEMBL document CHEMBL3259690, “Synthesis, structure-activity relationships, and biological studies of chromenochalcones as potential antileishmanial agents” (J Med Chem, 2014)

Legend:
[1] = In vitro metabolic stability in syrian golden hamster liver S9 fraction at 10 uM in absence of NADPH; type: ADME, Mesocricetus auratus; conditions: s9, 10 µM
Outline: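 Hamster liver S9 (2 mg/mL protein), 50 mM Tris, 20 mM MgCl₂, 2 mM NADPH preincubated 10 min, then compound added at 10 μM final (1% organic) at 37 °C in triplicate. Sampled 0−60 min; no-NADPH control sampled at 0, 15, 30 and 60 min. Quenched with ice-cold methanol, extracted by LLE. Data as % parent remaining versus 0 min; testosterone as positive control.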

[2] = Stability of the compound in simulated gastric fluid at 10 uM by HPLC-UV analysis; type: physicochemical; conditions: simulated gi fluid
Outline: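 Simulated gastric and intestinal fluids made to USP specifications. Compound at 10 μM incubated in SGF sampled at 0, 15, 30 and 60 min, and in SIF at 0, 30, 60, 90 and 120 min. Mean ± SEM.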

J774.A1 [3] = test: Induction of nitric oxide production in mouse J774A1 cells infected with Leishmania donovani after 24 hrs by Griess reagent based spectrophotometric analysis relative to control; type: functional
Outline: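 Infected J774A.1 macrophages (1 × 10⁶/mL) incubated with compound for 24 h; LPS 10 μg/mL as stimulant. Supernatant mixed 1:1 with Griess reagent at room temperature, absorbance at 540 nm, nitrite reported in μM. Normal, infected-untreated and infected-treated cells compared. Two independent experiments, mean ± SD; Student's t test against infected control.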

Leishmania donovani [4] = test: Antileishmanial activity against extracellular promastigote form of Leishmania donovani MHOM/IN/80/Dd8 expressing firefly luciferase gene assessed as inhibition of parasitic multiplication at 25 uM after 96 hrs by luminescence analysis; type: functional; conditions: MHOM/IN/80/Dd8, 96 h
Outline: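 Late-log luciferase-expressing Dd8 promastigotes, 5 × 10⁵/mL in complete M-199, incubated with compound at 24 °C for 96 h. Aliquot mixed with Steady Glo and luminescence read as RLU. Inhibition of multiplication taken from luciferase signal of treated versus untreated parasites.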

Leishmania donovani [5] = test: Induction of apoptosis in Leishmania donovani MHOM/IN/80/Dd8 promastigotes assessed as drop in mitochondrial membrane potential at 0.78 uM after 6 hrs by JC-1 dye based flow cytometry (reference value: 5.87%); type: functional
[6] = Apparent oral clearance in Syrian golden hamster at 100 mg/kg, po administered via gavage as single dose by HPLC-UV analysis; type: ADME, organism-based, Mesocricetus auratus; parameters: dose 100 mg/kg, route oral; conditions: in vivo
Outline: (§1)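 Male Syrian golden hamsters (100 ± 15 g) given a single oral dose of 100 mg/kg. Plasma stored at −70 °C and assayed by HPLC-UV. Concentration–time profiles analysed non-compartmentally; values mean ± SD.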

Leishmania donovani [7] = test: Antileishmanial activity against Leishmania donovani MHOM/IN/80/Dd8 amastigotes infected in syrian golden hamster assessed as decrease in parasite count in spleen at 100 mg/kg/day, po for 5 days measured on day 28 after last dose administration by giemsa staining; type: functional; conditions: MHOM/IN/80/Dd8, Spleen
Outline: (§2)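 Golden hamsters of either sex infected intracardially with 1 × 10⁷ L. donovani Dd8 amastigotes. After 15−20 days, pretreatment spleen biopsy; animals with +1 grade infection (5−10 amastigotes/100 spleen cell nuclei) used, 5−6 per compound. Aqueous suspensions dosed IP or PO for 5−10 consecutive days starting 2 days after biopsy. Splenic biopsies on day 7 and 28 after last dose, Giemsa counts; PI = 100 − [(ANAT×100)/(INAT×TIUC)].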

[8] = Cmax in Syrian golden hamster at 100 mg/kg, po administered via gavage as single dose by HPLC-UV analysis; type: ADME, organism-based, Mesocricetus auratus; parameters: dose 100 mg/kg, route oral; conditions: in vivo; outline: as §1
J774.A1 [9] = test: Increase in IL-12 production in mouse J774A1 cells infected with Leishmania donovani at IC50 concentration after 24 hrs by sandwich ELISA relative to control; type: functional
Outline: (§3)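 J774A.1 macrophages (1 × 10⁶) infected with Leishmania at 1:10, treated in 6-well plates at the compound's IC₅₀ concentration, 37 °C, CO₂. Supernatants from normal, infected-untreated and infected-treated cells collected after 24 h. IL-12, TNF-α, IL-10 and TGF-β measured by sandwich ELISA at 450 nm, in pg/mL. Two independent experiments in duplicate, mean ± SD; Student's t test against infected control.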

J774.A1 [10] = test: Decrease in IL-10 production in mouse J774A1 cells infected with Leishmania donovani at IC50 concentration after 24 hrs by sandwich ELISA relative to control; type: functional; outline: as §3
J774.A1 [11] = test: Decrease in TGF-beta production in mouse J774A1 cells infected with Leishmania donovani at IC50 concentration after 24 hrs by sandwich ELISA relative to control; type: functional; outline: as §3
Leishmania donovani [12] = test: Antileishmanial activity against Leishmania donovani MHOM/IN/80/Dd8 amastigotes infected in syrian golden hamster assessed as decrease in parasite count in spleen at 100 mg/kg/day, po for 5 days measured on day 7 after last dose administration by giemsa staining; type: functional; conditions: MHOM/IN/80/Dd8, Spleen; outline: as §2
Leishmania donovani [13] = test: Induction of apoptosis in Leishmania donovani MHOM/IN/80/Dd8 promastigotes assessed as drop in mitochondrial membrane potential at 0.78 uM after 12 hrs by JC-1 dye based flow cytometry (reference value: 5.87%); type: functional
Leishmania donovani [14] = test: Induction of early apoptosis in Leishmania donovani MHOM/IN/80/Dd8 promastigotes at 0.78 uM after 12 hrs by Annexin V-FITC/propidium iodide staining based flow cytometry (reference value: 13.70%); type: functional
[15] = Selectivity index, ratio of CC50 for African green monkey Vero cells to IC50 for Leishmania donovani MHOM/IN/80/Dd8 intracellular amastigote form expressing luciferase gene infected in mouse J774A1 cells; type: functional, J774.A1
Outline: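 Ratio of CC₅₀ in Vero cells (72 h MTT) to IC₅₀ against luciferase-expressing amastigotes in J774A.1 macrophages (72 h luminescence).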

Stability [1]: Stable
Stability [2]: Stable
CL/F [6]: 464 mL/min/kg
Cmax [8]: 820 ng/mL
SMILES: CC(C)=CCCC1(C)C=Cc2c(ccc(C(=O)/C=C/c3cccnc3)c2O)O1 (stereo not given)
fold change (FC) (J774.A1 [3]): 6.3
inhibition at 25 µM (Leishmania donovani [4]): 99.8%
Activity (Leishmania donovani [5]): 10.47%
inhibition in vivo at 100 mg/kg/day (Leishmania donovani [7]): 84.5%
fold change (FC) (J774.A1 [9]): 16
fold change (FC) (J774.A1 [10]): 7.11
fold change (FC) (J774.A1 [11]): 4.08
inhibition in vivo at 100 mg/kg/day (Leishmania donovani [12]): 84.7%
Activity (Leishmania donovani [13]): 17.46%
Activity (Leishmania donovani [14]): 28.93%
Ratio CC50/IC50 [15]: 7.5
